Assay results as given in the M2OR odorant receptor database.

Assays:
Conditions in all cases: stereoisomer not certain
UniProt Q8VGJ5 = molecular target: T1, UniProt Q8VGJ5
T1 sequence (whole entry): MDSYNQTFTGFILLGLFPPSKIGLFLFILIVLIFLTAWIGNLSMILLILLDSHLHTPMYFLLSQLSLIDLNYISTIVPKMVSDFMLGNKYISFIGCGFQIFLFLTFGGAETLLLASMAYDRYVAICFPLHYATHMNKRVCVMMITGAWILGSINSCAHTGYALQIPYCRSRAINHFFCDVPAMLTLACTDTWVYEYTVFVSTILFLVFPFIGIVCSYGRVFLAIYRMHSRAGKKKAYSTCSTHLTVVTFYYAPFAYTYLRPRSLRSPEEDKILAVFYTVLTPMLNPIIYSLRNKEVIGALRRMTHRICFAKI
Method in brief: (§1)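 Transient luciferase assays in mammalian cell lines were common, though methods varied by source. The values come from published papers and their supplementary material, with extra details from the original authors when needed. Responsive refers to a measured signal the original authors judged statistically different from baseline, and non-responsive (inactive) to the remainder.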

UniProt Q8VGL0 = molecular target: T2, UniProt Q8VGL0
T2 sequence (whole entry): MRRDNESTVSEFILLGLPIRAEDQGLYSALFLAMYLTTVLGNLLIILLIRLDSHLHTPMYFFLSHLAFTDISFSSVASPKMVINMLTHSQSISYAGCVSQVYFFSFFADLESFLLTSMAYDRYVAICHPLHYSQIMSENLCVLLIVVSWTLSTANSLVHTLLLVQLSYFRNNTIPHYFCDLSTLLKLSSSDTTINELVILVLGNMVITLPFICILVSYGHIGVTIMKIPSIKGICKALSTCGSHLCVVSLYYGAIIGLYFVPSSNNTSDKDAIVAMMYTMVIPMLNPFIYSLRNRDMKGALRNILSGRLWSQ
Method in brief: as §1

UniProt Q8VGL7 = molecular target: T3, UniProt Q8VGL7
T3 sequence (whole entry): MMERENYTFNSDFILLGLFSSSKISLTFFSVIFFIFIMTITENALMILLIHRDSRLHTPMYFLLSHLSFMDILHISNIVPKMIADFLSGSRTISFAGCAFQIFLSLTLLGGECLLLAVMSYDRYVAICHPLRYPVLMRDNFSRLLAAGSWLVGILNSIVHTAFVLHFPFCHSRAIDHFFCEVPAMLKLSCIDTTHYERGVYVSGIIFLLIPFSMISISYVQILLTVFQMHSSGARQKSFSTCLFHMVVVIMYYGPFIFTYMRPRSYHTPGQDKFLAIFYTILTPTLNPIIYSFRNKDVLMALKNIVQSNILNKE
Method in brief: as §1

UniProt Q8VGM2 = molecular target: T4, UniProt Q8VGM2
T4 sequence (whole entry): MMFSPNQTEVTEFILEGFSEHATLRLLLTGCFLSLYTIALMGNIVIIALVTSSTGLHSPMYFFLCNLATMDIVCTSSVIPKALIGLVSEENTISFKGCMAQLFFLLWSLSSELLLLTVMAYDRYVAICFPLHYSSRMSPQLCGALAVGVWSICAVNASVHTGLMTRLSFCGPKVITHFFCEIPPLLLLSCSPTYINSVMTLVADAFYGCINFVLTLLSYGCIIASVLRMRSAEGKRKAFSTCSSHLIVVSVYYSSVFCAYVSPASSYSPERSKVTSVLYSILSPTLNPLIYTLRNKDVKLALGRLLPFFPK
Method in brief: as §1

UniProt Q8VGP6 = molecular target: T5, UniProt Q8VGP6
T5 sequence (whole entry): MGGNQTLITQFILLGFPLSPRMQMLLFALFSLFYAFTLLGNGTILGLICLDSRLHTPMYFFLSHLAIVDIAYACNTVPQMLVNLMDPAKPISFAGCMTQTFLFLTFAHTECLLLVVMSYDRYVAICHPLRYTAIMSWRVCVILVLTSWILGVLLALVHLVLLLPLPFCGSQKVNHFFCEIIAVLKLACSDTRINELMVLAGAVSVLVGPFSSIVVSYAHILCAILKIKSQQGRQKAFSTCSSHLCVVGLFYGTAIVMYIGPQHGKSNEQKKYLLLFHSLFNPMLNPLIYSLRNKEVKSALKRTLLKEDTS
Method in brief: as §1

UniProt Q8VGQ3 = molecular target: T6, UniProt Q8VGQ3
T6 sequence (whole entry): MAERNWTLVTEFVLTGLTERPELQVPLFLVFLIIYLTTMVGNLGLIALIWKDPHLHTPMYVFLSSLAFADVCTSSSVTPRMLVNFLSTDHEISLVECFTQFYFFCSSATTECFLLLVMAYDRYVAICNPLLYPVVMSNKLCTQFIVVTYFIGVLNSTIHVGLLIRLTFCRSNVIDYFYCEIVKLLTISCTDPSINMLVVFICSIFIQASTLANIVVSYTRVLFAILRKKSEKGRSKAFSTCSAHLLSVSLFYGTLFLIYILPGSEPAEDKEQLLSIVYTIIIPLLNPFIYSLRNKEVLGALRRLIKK
Method in brief: as §1

UniProt Q8VGT4 = molecular target: T7, UniProt Q8VGT4
T7 sequence (whole entry): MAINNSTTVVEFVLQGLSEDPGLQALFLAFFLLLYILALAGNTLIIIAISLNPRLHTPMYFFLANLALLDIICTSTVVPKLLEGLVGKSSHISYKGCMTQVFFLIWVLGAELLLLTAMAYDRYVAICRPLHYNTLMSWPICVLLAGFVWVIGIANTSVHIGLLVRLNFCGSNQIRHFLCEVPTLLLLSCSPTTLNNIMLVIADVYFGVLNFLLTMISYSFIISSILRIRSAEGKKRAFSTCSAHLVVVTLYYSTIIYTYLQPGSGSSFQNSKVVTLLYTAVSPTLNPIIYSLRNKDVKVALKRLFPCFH
Method in brief: as §1

UniProt Q8VGV1 = molecular target: T8, UniProt Q8VGV1
T8 sequence (whole entry): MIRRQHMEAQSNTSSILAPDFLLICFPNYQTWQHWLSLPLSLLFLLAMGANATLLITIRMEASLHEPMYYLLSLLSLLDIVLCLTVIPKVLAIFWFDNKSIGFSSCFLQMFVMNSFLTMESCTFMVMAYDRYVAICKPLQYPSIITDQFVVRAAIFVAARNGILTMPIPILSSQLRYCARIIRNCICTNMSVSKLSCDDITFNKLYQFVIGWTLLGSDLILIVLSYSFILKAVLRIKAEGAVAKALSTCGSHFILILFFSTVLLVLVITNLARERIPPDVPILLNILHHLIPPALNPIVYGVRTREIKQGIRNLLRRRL
Method in brief: as §1

UniProt Q8VGX5 = molecular target: T9, UniProt Q8VGX5
T9 sequence (whole entry): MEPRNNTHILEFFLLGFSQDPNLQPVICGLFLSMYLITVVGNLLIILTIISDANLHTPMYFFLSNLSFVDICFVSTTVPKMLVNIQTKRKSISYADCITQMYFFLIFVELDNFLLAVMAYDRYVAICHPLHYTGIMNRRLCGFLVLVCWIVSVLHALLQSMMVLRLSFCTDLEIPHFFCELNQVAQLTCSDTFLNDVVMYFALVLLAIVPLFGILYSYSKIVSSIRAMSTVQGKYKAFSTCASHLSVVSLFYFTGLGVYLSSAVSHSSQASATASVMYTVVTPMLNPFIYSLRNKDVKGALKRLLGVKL
Method in brief: as §1

UniProt Q8VGX8 = molecular target: T10, UniProt Q8VGX8
T10 sequence (whole entry): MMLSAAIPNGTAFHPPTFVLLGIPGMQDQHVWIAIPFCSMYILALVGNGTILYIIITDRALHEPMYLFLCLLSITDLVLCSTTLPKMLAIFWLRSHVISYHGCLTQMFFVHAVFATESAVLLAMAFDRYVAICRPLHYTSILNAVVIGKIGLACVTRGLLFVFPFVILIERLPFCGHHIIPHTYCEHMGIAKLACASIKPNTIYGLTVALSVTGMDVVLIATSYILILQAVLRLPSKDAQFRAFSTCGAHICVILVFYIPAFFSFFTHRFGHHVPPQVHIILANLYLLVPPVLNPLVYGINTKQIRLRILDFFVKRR
Method in brief: as §1

UniProt Q8VGY6 = molecular target: T11, UniProt Q8VGY6
T11 sequence (whole entry): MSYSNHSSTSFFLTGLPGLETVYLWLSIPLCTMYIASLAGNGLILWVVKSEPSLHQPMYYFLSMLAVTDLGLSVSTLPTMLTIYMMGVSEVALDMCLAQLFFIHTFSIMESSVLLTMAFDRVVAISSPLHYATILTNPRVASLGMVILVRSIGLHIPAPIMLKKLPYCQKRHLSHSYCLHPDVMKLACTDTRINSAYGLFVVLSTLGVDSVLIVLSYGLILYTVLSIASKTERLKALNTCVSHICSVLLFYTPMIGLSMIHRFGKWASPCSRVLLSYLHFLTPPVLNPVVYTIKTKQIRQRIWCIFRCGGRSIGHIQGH
Method in brief: as §1

UniProt Q8VGZ2 = molecular target: T12, UniProt Q8VGZ2
T12 sequence (whole entry): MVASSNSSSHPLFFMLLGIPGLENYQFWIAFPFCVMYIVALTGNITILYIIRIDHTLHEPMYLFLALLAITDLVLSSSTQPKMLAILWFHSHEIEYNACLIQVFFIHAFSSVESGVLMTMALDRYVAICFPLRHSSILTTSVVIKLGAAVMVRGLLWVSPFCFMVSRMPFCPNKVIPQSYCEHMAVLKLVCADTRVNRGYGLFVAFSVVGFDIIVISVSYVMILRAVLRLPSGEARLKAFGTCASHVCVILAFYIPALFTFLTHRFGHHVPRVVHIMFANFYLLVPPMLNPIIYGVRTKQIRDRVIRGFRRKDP
Method in brief: as §1

UniProt Q8VGZ7 = molecular target: T13, UniProt Q8VGZ7
T13 sequence (whole entry): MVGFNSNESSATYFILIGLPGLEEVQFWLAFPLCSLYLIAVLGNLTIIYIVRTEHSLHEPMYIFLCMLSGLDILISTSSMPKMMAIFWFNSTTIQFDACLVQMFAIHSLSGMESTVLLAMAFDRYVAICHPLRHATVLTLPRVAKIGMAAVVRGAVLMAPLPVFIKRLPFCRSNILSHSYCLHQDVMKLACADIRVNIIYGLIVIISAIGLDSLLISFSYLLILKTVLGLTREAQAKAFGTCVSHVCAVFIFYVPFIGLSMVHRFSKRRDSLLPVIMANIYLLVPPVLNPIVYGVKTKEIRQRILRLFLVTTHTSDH
Method in brief: as §1

UniProt Q8VH10 = molecular target: T14, UniProt Q8VH10
T14 sequence (whole entry): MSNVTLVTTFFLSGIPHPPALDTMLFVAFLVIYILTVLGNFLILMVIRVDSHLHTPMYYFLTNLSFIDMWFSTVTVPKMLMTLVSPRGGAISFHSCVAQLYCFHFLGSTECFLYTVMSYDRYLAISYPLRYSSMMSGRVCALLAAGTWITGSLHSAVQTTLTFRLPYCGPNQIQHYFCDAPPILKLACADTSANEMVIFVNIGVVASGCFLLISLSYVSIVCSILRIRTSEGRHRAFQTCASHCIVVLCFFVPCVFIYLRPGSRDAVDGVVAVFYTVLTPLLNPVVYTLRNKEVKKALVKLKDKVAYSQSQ
Method in brief: as §1

UniProt Q8VH20 = molecular target: T15, UniProt Q8VH20
T15 sequence (whole entry): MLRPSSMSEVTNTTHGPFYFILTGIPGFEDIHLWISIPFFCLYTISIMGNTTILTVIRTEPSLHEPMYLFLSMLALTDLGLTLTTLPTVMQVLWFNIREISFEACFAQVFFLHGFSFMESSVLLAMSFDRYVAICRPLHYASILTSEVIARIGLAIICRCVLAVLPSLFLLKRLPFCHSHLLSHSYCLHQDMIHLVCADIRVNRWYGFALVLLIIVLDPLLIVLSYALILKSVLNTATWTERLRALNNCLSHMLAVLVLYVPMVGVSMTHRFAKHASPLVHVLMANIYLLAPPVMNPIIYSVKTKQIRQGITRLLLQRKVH
Method in brief: as §1
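Note: active if original authors judged signal statistically different from baseline.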

Row | SMILES | odorant receptor agonist call (UniProt Q8VGJ5) | odorant receptor agonist call (UniProt Q8VGL0) | odorant receptor agonist call (UniProt Q8VGL7) | odorant receptor agonist call (UniProt Q8VGM2) | odorant receptor agonist call (UniProt Q8VGP6) | odorant receptor agonist call (UniProt Q8VGQ3) | odorant receptor agonist call (UniProt Q8VGT4) | odorant receptor agonist call (UniProt Q8VGV1) | odorant receptor agonist call (UniProt Q8VGX5) | odorant receptor agonist call (UniProt Q8VGX8) | odorant receptor agonist call (UniProt Q8VGY6) | odorant receptor agonist call (UniProt Q8VGZ2) | odorant receptor agonist call (UniProt Q8VGZ7) | odorant receptor agonist call (UniProt Q8VH10) | odorant receptor agonist call (UniProt Q8VH20)
1 | CCC1CCC(=O)O1 (stereo not given) | active | inactive | inactive | inactive | inactive | inactive | inactive | inactive | inactive | inactive | inactive | inactive | inactive | inactive | inactive
2 | C=CCc1ccccc1 | inactive | inactive | inactive | inactive | inactive | inactive | inactive | inactive | inactive | inactive | inactive | inactive | inactive | inactive | inactive
